In ChEMBL document CHEMBL1275590, “Novel arylimidamides for treatment of visceral leishmaniasis” (Antimicrob Agents Chemother, 2010):

Assays:
Mus musculus [1] = experiment: Toxicity in BALB/c mouse assessed as tremor at 50 mg/kg/day, ip administered for five days; type: organism-based; parameters: route intraperitoneal; details: in vivo
Method in brief: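 Acute overt toxicity was checked in uninfected female BALB/c mice before the efficacy work. Compounds were given intraperitoneally once daily for 5 days, and mice were watched for clinical signs such as ruffled fur, hypoactivity, tremors, ataxia and startle, and for survival.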

Mus musculus [2] = experiment: Hepatotoxicity in BALB/c mouse assessed as alkaline phosphatase level in serum at 10 mg/kg/day, iv administered for five days (Rvb= 134 U/L); type: toxicity, organism-based; parameters: route intravenous; details: in vivo
Mus musculus [3] = experiment: Volume of distribution in Swiss Webster mouse at 131 mg/kg, po by HPLC-MS/MS analysis; type: ADME, organism-based; parameters: dose 131 mg/kg, route oral; details: in vivo
Method in brief: (§1)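 Male Swiss Webster mice (n = 3 per time point) got a single oral gavage dose in sterile water, 5 ml/kg. The 5 mM formulation was a clear solution; the 20 and 40 mM formulations were gelatinous. Terminal blood was collected from 5 min to 72 h postdose, and plasma was analysed by HPLC-MS/MS. Volume of distribution came from noncompartmental analysis.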

[4] = Half life in Swiss Webster mouse at 131 mg/kg, po by HPLC-MS/MS analysis; type: ADME, organism-based; parameters: dose 131 mg/kg, route oral; details: in vivo
Method in brief: (§2)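 Male Swiss Webster mice, n = 3 per time point. For i.v., the compound was dissolved in sterile water, diluted 1:1 with 2× saline, and given as a tail-vein bolus over ~10–20 s. For p.o., it was given by gavage in sterile water. Dose volume was 5 ml/kg. Terminal plasma was taken from 5 min to 72 h and measured by HPLC-MS/MS (calibration 2.5–10,000 nM). Parameters came from noncompartmental analysis.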

Mus musculus [5] = experiment: Renal toxicity in BALB/c mouse assessed as blood urea nitrogen level in serum at 10 mg/kg/day, iv administered for five days (Rvb= 20 mg/dl); type: organism-based; parameters: route intravenous; details: in vivo
Method in brief: (§3)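 Female BALB/c mice (n = 5 per dose), dosed once daily for 5 consecutive days p.o. (20 ml/kg) or i.v. (10 ml/kg) with compound in sterile water, prepared fresh daily under yellow light. Vehicle controls n = 5 per route. Clinical observations, body weights, serum chemistry and hematology on day 6 before necropsy; histopathology of formalin-fixed tissues. Chemistry analysed by one-way ANOVA with Dunnett's posttest.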

[6] = Cmax in Swiss Webster mouse at 16.5 mg/kg, po by HPLC-MS/MS analysis; type: ADME, organism-based; parameters: dose 16.5 mg/kg, route oral; details: in vivo; method in brief: as §2
[7] = Tmax in Swiss Webster mouse at 4.9 mg/kg, iv by HPLC-MS/MS analysis; type: ADME, organism-based; parameters: dose 4.9 mg/kg, route intravenous; details: in vivo
Method in brief: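 Male Swiss Webster mice (n = 3 per time point), single dose by oral gavage (sterile water solution) or tail-vein bolus i.v. (water diluted 1:1 with 2× saline, over ~10–20 s); dose volume 5 ml/kg. Terminal blood sampled from 5 min to 72 h postdose; plasma quantified by HPLC-MS/MS (positive-ion SRM). Noncompartmental analysis gave Cmax, Tmax, AUC0-∞, CL, Vss; bioavailability from p.o. versus i.v. exposure.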

Mus musculus [8] = experiment: Toxicity in BALB/c mouse assessed as ruffled fur at 50 mg/kg/day, ip administered for five days; type: organism-based; parameters: route intraperitoneal; details: in vivo
[9] = Volume of distribution in Swiss Webster mouse at 4.9 mg/kg, iv by HPLC-MS/MS analysis; type: ADME, organism-based; parameters: dose 4.9 mg/kg, route intravenous; details: in vivo
Method in brief: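 Male Swiss Webster mice (n = 3 per time point) got a single tail-vein bolus over ~10 to 20 s, 5 ml/kg. Compound was dissolved in sterile water at 2× and diluted 1:1 with 2× saline. Terminal blood was taken from 5 min to 72 h, and plasma was quantified by HPLC-MS/MS. Vss came from noncompartmental analysis.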

[10] = AUC (0 to infinity) in Swiss Webster mouse at 4.9 mg/kg, iv by HPLC-MS/MS analysis; type: ADME, organism-based; parameters: time infinity, dose 4.9 mg/kg, route intravenous; details: plasma; method in brief: as §2
Mus musculus [11] = experiment: Volume of distribution in Swiss Webster mouse at 16.5 mg/kg, po by HPLC-MS/MS analysis; type: ADME, organism-based; parameters: dose 16.5 mg/kg, route oral; details: in vivo; method in brief: as §1
Mus musculus [12] = experiment: Renal toxicity in BALB/c mouse assessed as phosphorus level in serum at 30 mg/kg/day, iv administered for five days (Rvb= 6.1 mg/dl); type: organism-based; parameters: route intravenous; details: in vivo; method in brief: as §3
[13] = AUC (0 to infinity) in Swiss Webster mouse at 5 mg/kg, iv by HPLC-MS/MS analysis; type: ADME, organism-based; parameters: time infinity, dose 5 mg/kg, route intravenous; details: plasma; method in brief: as §2
Leishmania donovani [14] = experiment: Antileishmanial activity against Leishmania donovani promastigotes in BALB/c mouse assessed as inhibition of liver parasitemia at 100 mg/kg/day, po administered for five days; type: functional; parameters: scale not given: the % may be the effect or the level left
Method in brief: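 Murine VL model in L. donovani-infected mice. Compounds were dissolved in water and given i.p. or p.o. once daily for 5 days (4 days for one i.p. regimen). Liver parasitemia was compared with untreated controls by unpaired Student's t test, P ≤ 0.05.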

Mus musculus [15] = experiment: Toxicity in BALB/c mouse assessed as occurrence of tremor at 50 mg/kg, iv; type: organism-based; parameters: dose 50 mg/kg, route intravenous; details: in vivo
Method in brief: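 Single-dose escalation: female BALB/c mice (n = 1 per dose level) given one i.v. dose in sterile water (10 ml/kg), 5–50 mg/kg, observed for 2 days.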

[16] = Clearance in Swiss Webster mouse at 5 mg/kg, iv by HPLC-MS/MS analysis; type: ADME, organism-based; parameters: dose 5 mg/kg, route intravenous; details: in vivo; method in brief: as §2
[17] = Induction of mutagenicity in Salmonella serovar Typhimurium TA 100 assessed as number of revertant colonies at 50 ug by Ames assay in presence of Aroclor 1254-induced rat liver S9 metabolic activation system; type: toxicity, subcellular, Salmonella enterica subsp. enterica serovar Typhimurium
Method in brief: (§4)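 Ames plate incorporation with S. Typhimurium TA98 and TA100, with or without Aroclor 1254-induced rat liver S9 (10% vol/vol). Compound was dissolved in sterile water and serially diluted to 1–500 μg/plate. Positive controls were 2-nitrofluorene and sodium azide without S9, and 2-aminoanthracene with S9; sterile water and DMSO served as vehicles. Revertant colonies and background lawn were scored. A mutagen was defined as a mean revertant count at least 2-fold over solvent control. Single experiment.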

Leishmania donovani [18] = experiment: Antileishmanial activity against Leishmania donovani WR378 infected in golden Syrian hamster assessed as reduction in liver parasitemia at 100 mg/kg/day, po administered for five days; type: functional; details: 120 h
Method in brief: (§5)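 11-day golden hamster VL model adapted from an 8-day method, using L. donovani WR378 metacyclic promastigotes. Dosing was oral, once daily for 5 days. Animals were euthanized on day 11 post-infection. Liver, spleen and femoral bone marrow (flushed with Schneider's medium) were harvested.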

[19] = Induction of mutagenicity in Salmonella serovar Typhimurium TA 100 assessed as number of revertant colonies at 10 ug by Ames assay in presence of Aroclor 1254-induced rat liver S9 metabolic activation system; type: toxicity, subcellular, Salmonella enterica subsp. enterica serovar Typhimurium; method in brief: as §4
[20] = Induction of mutagenicity in Salmonella serovar Typhimurium TA 98 assessed as number of revertant colonies at 50 ug by Ames assay; type: toxicity, Salmonella enterica subsp. enterica serovar Typhimurium
Method in brief: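 Plate incorporation test, S. Typhimurium TA98 (and TA100), with or without Aroclor 1254-induced rat liver S9 (10% vol/vol). Compound dissolved in sterile water, serially diluted to 1–1,000 or 1–500 μg/plate. Positive controls: 2-nitrofluorene and sodium azide without S9, 2-aminoanthracene with S9; water and DMSO vehicle controls. Revertant colonies and background lawn scored; mutagen if mean revertants ≥2-fold solvent control. Single experiment.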

Leishmania donovani [21] = experiment: Antileishmanial activity against Leishmania donovani WR378 infected in golden Syrian hamster assessed as reduction in bone marrow parasitemia at 50 mg/kg/day, po administered for five days; type: functional; details: 120 h; method in brief: as §5
Mus musculus [22] = experiment: Hepatotoxicity in BALB/c mouse assessed as ALT level in serum at 100 mg/kg/day, po administered for five days (Rvb= 36 U/L); type: toxicity, organism-based; parameters: route oral; details: in vivo

With `CCOc1cc(NC(=N)c2ccccn2)ccc1-c1ccc(-c2ccc(NC(=N)c3ccccn3)cc2OCC)o1` the Activity (Mus musculus [1]) was “Toxic”, the Activity (Mus musculus [2]) was 118 U/L and the Vd (Mus musculus [3]) was 76 L/kg. It also gave a half-life [4] of 32 h, an Activity (Mus musculus [5]) of 24 mg/dL and a Cmax [6] of 20 nM. The Tmax [7] was 5 min, the Activity (Mus musculus [8]) was “Toxic” and the Vd [9] was 22 L/kg. For the same compound, the AUC(0-inf) [10] was 4.5 µM·h and the Vd (Mus musculus [11]) was 57 L/kg.
Compound `CC(C)Oc1cc(NC(=N)c2ccccn2)ccc1-c1ccc(-c2ccc(NC(=N)c3ccccn3)cc2OC(C)C)o1` has an Activity (Mus musculus [12]) of 7.6 mg/dL, an AUC(0-inf) [13] of 9.53 µM·h and an Activity (Leishmania donovani [14]) of 71%. The Activity (Mus musculus [15]) was “Toxic”, the clearance [16] was 13.1 mL/min/kg and the Activity [17] was 135. The inhibition in vivo at 100 mg/kg/day (Leishmania donovani [18]) was 89%, the Activity [19] was 148 and the Activity [20] was 28. The inhibition in vivo at 50 mg/kg/day (Leishmania donovani [21]) was 70% and the Activity (Mus musculus [22]) was 34 U/L.
